Screens as filed in PubChem BioAssay.
MrgX1 antag = blocks BAM8-22 activation of human MrgX1 receptor | Q96LB2 | B-score at 10 µM | actives 1.3% (n = 310,000) | MRGX1-HEK293 calcium flux, Fluo-4, BAM8-22 antagonism; hits give low values | AID 588676;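 active = calcium-response B-score plate-corrected more than 3 library SD below zero, starting fluorescence within 5 deviations, no agonist response on first addition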;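 also: peak minus trough fluorescence over baseline after final BAM8-22 challenge near maximal dose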
Target sequence (Q96LB2 whole entry, looked up): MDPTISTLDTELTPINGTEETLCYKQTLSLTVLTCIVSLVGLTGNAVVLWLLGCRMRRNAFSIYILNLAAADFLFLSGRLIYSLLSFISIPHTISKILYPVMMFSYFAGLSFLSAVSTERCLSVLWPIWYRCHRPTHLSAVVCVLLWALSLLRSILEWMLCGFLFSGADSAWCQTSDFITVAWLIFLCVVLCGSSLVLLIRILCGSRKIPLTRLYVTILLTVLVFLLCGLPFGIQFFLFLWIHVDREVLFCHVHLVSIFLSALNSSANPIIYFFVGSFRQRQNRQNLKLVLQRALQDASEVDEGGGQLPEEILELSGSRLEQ
RGS4 inh = human RGS4 inhibition | P49798 | HEK293 M3R/RGS4 inducible, Fluo-4 calcium flux; hits give high values; triggered by carbachol at its EC20 | B-score at 10 µM | actives 0.45% (n = 310,000) | AID 463165;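 active = B-score, a plate-corrected calcium signal, over three deviations above library mean, with baseline fluorescence within five deviations of library mean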;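 also: RGS4 expression induced by doxycycline in cells with stable M3 receptor; B-score is computed from the integrated fluorescence ratio over baseline after carbachol; higher B-score means a larger calcium signal and so more RGS4 inhibition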
Target sequence (P49798 whole entry, looked up): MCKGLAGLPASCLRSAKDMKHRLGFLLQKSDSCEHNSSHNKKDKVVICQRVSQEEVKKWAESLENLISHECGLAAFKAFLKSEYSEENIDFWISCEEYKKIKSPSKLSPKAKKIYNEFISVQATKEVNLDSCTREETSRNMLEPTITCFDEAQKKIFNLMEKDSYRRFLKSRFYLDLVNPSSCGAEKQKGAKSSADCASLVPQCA
MrgX1 ag = human MrgX1 receptor agonism, primary screen; Q96LB2; MrgX1-HEK293 cells, Fluo-4 calcium fluorescence, agonist mode; hits give high values; B-score at 10 µM; actives 0.44% (n = 310,000); AID 588627;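 active = calcium response B-score plate-corrected fluorescence ratio at least 3 library SD, with starting fluorescence B-score inside 5 SD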
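Test system: Stable human MrgX1 HEK293 cell line | Schedule: Overnight plating before 1 h dye loading | Read-out basis: Baseline-normalised fluorescence change ratio, B-scored | Detection: Kinetic calcium dye fluorescence, Fluo-4 NW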
MrgX1 allo act = human MrgX1 positive allosteric modulation, primary screen; MrgX1-HEK293, Fluo-4 calcium flux, FDSS; hits give high values; AID 588675; B-score at 10 µM; actives 0.63% (n = 310,000);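 active = plate-corrected calcium response at least 3 library SD above typical, normal starting fluorescence, not activating the receptor alone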;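 also: compound read alongside a low EC10 to EC30 dose of BAM8-22 agonist; peak minus trough fluorescence over baseline measured at the second addition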
RGS4 act = potentiators or activators of RGS4; HEK293 M3R/inducible RGS4, carbachol calcium flux Fluo4; hits give low values; AID 463111; actives 0.92% (n = 310,000); B-score at 10 µM;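 active = B-score of the integrated calcium signal more than 4 SD below the library mean, with starting fluorescence not abnormally high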;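 also: negative B-score means reduced calcium response which marks RGS4 activation or potentiation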
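Assay system: HEK293 FlpIn-TREx cells, stable M3R, doxycycline-inducible RGS4 / Probe or stimulus: carbachol, ECmax concentration / Times: overnight RGS4 induction, 30 min dye load 37 °C, 20 min compound RT / Signal: kinetic calcium fluorescence imaging with Fluo4-AM dye, 2 µM / Measure: Agonist-evoked peak-minus-minimum fluorescence over baseline, integrated ratio, B score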
Of the large screens only hits and unclear results are named; the others gave an inactive call; ! = not active in a repeat. Most compounds without a hit are left out; they make up all but 3.5% or so of the library.

COc1ccc(C(=O)COC(=O)CCN2C(=O)[C@@H]3[C@H](C2=O)[C@@H]2C[C@H]3C(Br)C2Br)cc1 (some centres not stated)	none
Cc1c(CC(=O)O)c(=O)oc2cc3c(cc12)CCC(C)(C)O3	none
CCCCn1c(NC(=O)c2ccccc2Cl)c(C#N)c2nc3ccccc3nc21	MrgX1 ag 26
COc1ccc(CNC(=S)Nc2ccccc2)cc1Cl	none
CCCN1C=CC(=C/C=C(\C#N)C(=O)OCC)C=C1	none
COc1ccc([N+](=O)[O-])cc1NC(=O)C1(c2ccccc2)CCOCC1	MrgX1 allo act 8.7
COc1ccc(Cn2c(=O)n(Cc3ccco3)c(=N)c3c4c(sc32)COC(C)(C)C4)cc1	none (no result: RGS4 inh, RGS4 act)
Cc1cc(/C=C2\SC(=S)NC2=O)c(C)[nH]1	MrgX1 ag 38.2
O=C(CSc1ccccn1)Nc1nonc1[N+](=O)[O-]	MrgX1 ag 38
CC(=O)CC1(O)C(=O)Nc2ccccc21 (configuration not stated)	none
Cc1sc(NC(=O)c2ccco2)nc1-c1ccc2c(c1)CC(C)N2C(=O)C1CC1 (configuration not stated)	RGS4 act -7.07
CN1CCC(OC(=O)c2ccccc2Cl)CC1	RGS4 act -7.19
O=C1Nc2ccccc2C1(O)C/C(=N/O)c1ccccc1 (configuration not stated)	MrgX1 antag -7.5
O=C(O)C(Cc1ccccc1)N1C(=O)/C(=C/c2ccccc2)SC1=S (configuration not stated)	none
CC(=O)N1N=C(c2ccc(Cl)cc2)OC1c1ccc(C(C)C)cc1 (configuration not stated)	RGS4 act -7.9
CCCn1nc(C(=O)NNC(=O)CSC(C)C(=O)Nc2cc(C)on2)c2ccccc2c1=O (configuration not stated)	none
CCC1CCCCN1C(=S)NC(=O)c1cccc([N+](=O)[O-])c1 (configuration not stated)	none
Cn1nc(C(F)(F)F)c(-c2ccc(F)cc2)c1NC(=O)Nc1ccc(F)cc1	MrgX1 antag -5.4
COc1cc(/C=C2/C(=O)NN(c3ccc(Cl)cc3)C2=O)cc(OC)c1O	MrgX1 ag 44
O=C(CCl)N=c1sccn1Cc1ccccc1Cl	RGS4 act -7.3
Cc1c(C)c2ccc(OCC(=O)N3CCOCC3)c(C)c2oc1=O	none
COC(=O)C1N[C@@H]([C@@H](NC(=O)COc2ccccc2)C(=O)NCc2ccc(OC)cc2)SC1(C)C (some centres not stated)	none
CCCCCCCCC(=O)N/N=C/c1ccccn1	none
CCS(=O)(=O)C1=NN2C(=N)/C(=C\c3ccc(OS(=O)(=O)c4ccccc4)cc3)C(=O)N=C2S1	MrgX1 allo act 7.2
Cc1ccc(NC(=O)N2CCCC2C(=O)NCc2ccc(Cl)cc2)cc1 (configuration not stated)	none
COc1ccc(-n2c(NC(=O)c3ccco3)c(C#N)c3nc4ccccc4nc32)cc1	MrgX1 allo act 7.1
CCOC(=O)C1(CCOc2ccccc2)CCN(Cc2ccc(COC)o2)CC1	MrgX1 ag 32.5
Cc1cc(C)c(C(=O)COC(=O)C2CCN(c3ccc(C(F)(F)F)cn3)CC2)cc1C	none
Cc1ccccc1-c1cc(C(=O)Nc2sc(C)c(C)c2C(N)=O)c2ccccc2n1	RGS4 inh 6.2
Cc1ccc(C(=O)c2cc([N+](=O)[O-])ccc2N2CCCCC2)cc1C	RGS4 act -7.6
CC(C)(C)c1ccc(C(=O)N2CCC(=O)N(C(CO)Cc3ccccc3)CC2)cc1 (configuration not stated)	none
CCNC(=S)N(CCc1c(C)[nH]c2ccc(C)cc12)Cc1cccs1	none
CC(C)CS(=O)(=O)C1=NSC2=NC(=O)/C(=C\c3ccc(OC(=O)c4ccco4)cc3)C(=N)N21	MrgX1 allo act 15
CCOc1ccc(C(=O)n2cc(C(=O)OC)c3ccccc32)cc1OCC	none
CCCCN(C(=O)C1CC(=O)N(Cc2ccc(C)cc2)C1)c1c(N)n(CC(C)C)c(=O)[nH]c1=O (configuration not stated)	MrgX1 antag -7.2
CCOC(=O)c1sc(N)c(C#N)c1COC(=O)CNC(=O)c1cc(OC)c(OC)c(OC)c1	MrgX1 antag -6.6
Cc1ccc(-c2nc(CN(C)Cc3ccc4nccnc4c3)c(C)o2)s1	none
Cc1ccc(S(=O)(=O)N2[C@@H](c3ccccc3F)C(C(=O)O)=CC[C@H]2c2ccc(C(C)C)cc2)cc1	none (no result: RGS4 inh, RGS4 act)
CC(Oc1ccc(-c2ccccc2)c(F)c1)c1ccn(S(=O)(=O)c2ccc(F)cc2)n1 (configuration not stated)	none
CCCCCCN1C=CC(=C/C=C(\C#N)C(=O)OCC)C=C1	MrgX1 ag 64
O=C(c1ccccc1-c1ccccc1)N1CCCC1	none
CCC(=O)N1CCN(c2ccc(NC(=O)COc3ccc(C)cc3C)cc2)CC1	none
CCNC(=S)N/N=C(\C)c1ccc2c(c1)OCCO2	MrgX1 antag -6.5
CCCSc1nnc(NC(=O)c2sc3nc(-c4cccs4)ccc3c2N)s1	MrgX1 ag 38
Cc1ccc(NS(=O)(=O)N(C)C)cc1	none
Cc1nc(NCCOc2ccccc2)sc1C(=O)Nc1ccccc1	none
CCOC1=C/C(=C/c2c(N)n3nc(CC(=O)N4CCCC4)sc3nc2=O)C=CC1=O	MrgX1 ag 31
O=C1C(Cl)=C(NC(=O)c2ccccc2)C(=O)C(Cl)=C1NC(=O)c1ccccc1	RGS4 inh 7.3
Cc1ccc(N(CC(=O)NCc2ccc3c(c2)OCO3)S(=O)(=O)c2c(C)noc2C)cc1	none
O=C(NCc1ccccc1)c1ccc2c(=O)[nH]c3c(C(=O)NCC4CCCO4)sc(=S)n3c2c1 (configuration not stated)	none
Cc1nc(C)c(C(=O)O)c(-c2cccs2)c1C(=O)O	none
O=C(/C=C/c1cccnc1)c1ccc(NC(=O)c2cccc(Br)c2)cc1	MrgX1 allo act 7.1
CC1CCN(Cc2ccc(NC(=O)C3CCN(c4nnc(-n5cccc5)s4)CC3)cc2)CC1	RGS4 act -8.21
O=C(CN1N=C(c2ccc(Cl)cc2)CCC1=O)NCc1cccnc1	none
c1ccc(-c2ccc(CN3CCN(c4ncccn4)CC3)cc2)cc1	RGS4 act -6.99
COc1cc(C2NCCc3c2[nH]c2ccccc32)ccc1OC(C)C (configuration not stated)	none
CNc1cccc2c1C(=O)c1ccccc1C2=O	none
COc1ccc(OC)c(NC(=O)Cc2coc3ccc(C)cc23)c1	none
CCC(c1nnc(SCC(=O)Nc2c(F)cccc2F)n1Cc1ccccc1)N(C)C (configuration not stated)	none
O=C(NC(=S)NNC(=O)c1ccccc1O)c1ccco1	MrgX1 ag 30.2
